The values below come from ChEMBL document CHEMBL1833886, “Synthesis and evaluation of furoxan-based nitric oxide-releasing derivatives of tetrahydroisoquinoline as anticancer and multidrug resistance reversal agents” (Bioorg Med Chem Lett, 2011).

Calls of active or inactive are those of the source. The rule behind the calls is not given here.

In assay [1] the test system is K562. Put plainly: Cytotoxicity against human K562 cells after 48 hrs by MTT assay. The format is functional, cell-based. As to conditions: K562, 48 h. Put shortly: (§1)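 K562 and adriamycin-selected K562/A02 cells in RPMI 1640 with 10% fetal calf serum, 37 °C, 5% CO2; kept drug-free >14 days before assay. Log-phase cells at 1 × 10⁵/mL in 96-well plates, exposed to a range of compound concentrations (DMSO stock, final DMSO ≤0.1%) for 48 h. MTT added during last 4 h, formazan in DMSO, read at 570 nm. Duplicate wells, ≥3 experiments. IC50 by Bliss method.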
(Formazan colour is commonly taken as a measure of viable cells.)

The subject of assay [2] is K562/A02. Kind of assay: Reversal of P-gp-mediated multidrug-resistance in adriamycin-resistant human K562/A02 cells at 10 uM after 48 hrs by MTT assay relative to adriamycin. The format is cell-based. Put shortly: (§2)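 Cells at 3 × 10⁴/well received graded adriamycin plus test compound (final 10 µM), 48 h at 37 °C, 5% CO2, then MTT read-out at 570 nm. Adriamycin IC50 by Bliss method. Fold reversal = IC50 of adriamycin alone / IC50 with modulator. Student's t test versus no modulator, P < 0.05.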

The nature of assay [3]: Cytotoxicity against adriamycin-resistant human K562/A02 cells after 48 hrs by MTT assay. The format is functional, cell-based. As to conditions: K562/A02, 48 h. Put shortly: as §1
Assay [4] deals with K562. Kind of assay: Reversal of P-gp-mediated multidrug-resistance in human K562 cells at 10 uM after 48 hrs by MTT assay relative to adriamycin. The format is cell-based. Put shortly:
as §2

For assay [5], the system named is K562/A02. Put plainly: Induction of NO production in adriamycin-resistant human K562/A02 cells at 10 uM after 24 hrs by Griess assay. Type of assay: functional, cell-based. Put shortly:
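K562/A02 cells (5 × 10⁶ per well) exposed in triplicate to 10 µM compound for 24 h, harvested and lysed. Lysates mixed with Griess reagent 30–300 min, absorbance at 570 nm. Nitrite/nitrate quantified against sodium nitrate standard curve; diluent-treated cells as background control. Mean SD of three separate experiments.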

The test system of assay [6] is K562/A02. Put plainly: Inhibition of P-gp-mediated rhodamine-123 uptake in adriamycin-resistant human K562/A02 cells assessed as rhodamine-123 accumulation at 10 uM after 60 mins by flow cytometry. Type of assay: cell-based. Put shortly: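 Rhodamine123 uptake in K562/A02 cells followed by fluorescence after treatment with 10 µM (final) modulator; verapamil group as reference, untreated control. Intracellular rhodamine123 read from a rhodamine123 standard curve, fluorescence taken as relative concentration. Student's t test, P < 0.05.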
Background: Flow cytometry measures light scatter and fluorescence of single cells or particles in a stream.

The term IC50 denotes the concentration at which inhibition is half-maximal. Read a high IC50 as weaker potency. `COc1cc2c(cc1OC)C(COc1ccccc1)N(C(=O)CCC(=O)OCCCCOc1no[n+]([O-])c1S(=O)(=O)c1ccccc1)CC2` (stereo not given): the results for the IC50 in assay [1] and in assay [3] were 1500 nM and 17.5 µM, respectively. Further, the figures for the fold change (FC) in assay [2] and in assay [4] were 1.68 and 1.06, respectively.

In the case of `COc1cc2c(cc1OC)CN(C(=O)CCC(=O)OCCCCCCOc1no[n+]([O-])c1S(=O)(=O)c1ccccc1)CC2`, the IC50 in assay [1] turned out to be 1730 nM; in assay [3], 14.6 µM. Besides, the fold change (FC) was determined as 3.2 in assay [2] and 1.09 in assay [4].

For the compound `COc1cc2c(cc1OC)C(Cc1cccc3ccccc13)N(C(=O)CCC(=O)OCCCCCCOc1no[n+]([O-])c1S(=O)(=O)c1ccccc1)CC2` (stereo not given), the concentration for half-maximal inhibition (IC50) in assay [1] is 1600 nM; in assay [3], 12.3 µM. Moreover, the fold change (FC) in assay [2] was 5.05; in assay [4], 1.35.

With `COc1cc2c(cc1OC)C(Cc1cccc3ccccc13)N(C(=O)CCC(=O)OCCOc1no[n+]([O-])c1S(=O)(=O)c1ccccc1)CC2` (stereo not given), the IC50 in assay [1] was 1030 nM; in assay [3], 9.98 µM. Moreover, the fold change (FC) was 2.02 in assay [2] and 1.59 in assay [4].

For the compound `COc1ccc(CCN(C)CCCC(C#N)(c2ccc(OC)c(OC)c2)C(C)C)cc1OC` (stereo not given), the fold change (FC) was determined as 17.4 in assay [2] and 0.96 in assay [4].

Consider `COc1cc2c(cc1OC)CN(C(=O)CCC(=O)OCCCCOc1no[n+]([O-])c1S(=O)(=O)c1ccccc1)CC2`, for which the IC50 came to 1560 nM in assay [1] and 11.8 µM in assay [3]. Further, the values for the fold change (FC) in assay [2] and in assay [4] were 1.85 and 1.5, respectively.

As to `COc1ccc(CC2c3cc(OC)c(OC)cc3CCN2C(=O)CCC(=O)OCCCCCCOc2no[n+]([O-])c2S(=O)(=O)c2ccccc2)cc1OC` (stereo not given), the IC50 is 1650 nM in assay [1] and 12.5 µM in assay [3]. For the same compound, the fold change (FC) in assay [2] came out at 1.96; in assay [4] it was 1.35.

In the case of `COc1ccc(CC2c3cc(OC)c(OC)cc3CCN2C(=O)CCC(=O)OCCOc2no[n+]([O-])c2S(=O)(=O)c2ccccc2)cc1OC` (stereo not given), the IC50 came out at 1090 nM in assay [1] and 11.3 µM in assay [3]. For the same compound, the fold change (FC) in assay [2] amounted to 21.3; in assay [4], 1.47. Also, the outcome in assay [5] was Active. In addition, the inhibition entry in assay [6] is “Active”.

Turning to `COc1cc2c(cc1OC)CN(C(=O)CCC(=O)OCCOc1no[n+]([O-])c1S(=O)(=O)c1ccccc1)CC2`, the IC50 was 1150 nM in assay [1] and 12.7 µM in assay [3]. The fold change (FC) in assay [2] came out at 10.7; in assay [4], 1.34.

For `COc1ccc(CC2c3cc(OC)c(OC)cc3CCN2C(=O)CCC(=O)OCCCCOc2no[n+]([O-])c2S(=O)(=O)c2ccccc2)cc1OC` (stereo not given), the results for the IC50 in assay [1] and in assay [3] were 1930 nM and 13 µM, respectively. The fold change (FC) was determined as 1.88 in assay [2] and 1.1 in assay [4].

`COc1cccc2c1C(=O)c1c(O)c3c(c(O)c1C2=O)C[C@@](O)(C(=O)CO)C[C@@H]3O[C@H]1C[C@H](N)[C@H](O)[C@H](C)O1` [DOXORUBICIN]: in assay [3], 17.8 µM corresponded to half-maximal inhibition (IC50).

Regarding `COc1cc2c(cc1OC)CN(C(=O)CCC(=O)OCC#CCOc1no[n+]([O-])c1S(=O)(=O)c1ccccc1)CC2`, the IC50 in assay [1] was 901 nM; in assay [3], 8.08 µM. Further, the fold change (FC) in assay [2] was 10.1; in assay [4], 1.65.

Take `COc1cc2c(cc1OC)C(COc1ccccc1)N(C(=O)CCC(=O)OCC#CCOc1no[n+]([O-])c1S(=O)(=O)c1ccccc1)CC2` (stereo not given): the IC50 in assay [1] turned out to be 892 nM; in assay [3] it was 6.36 µM. Further, the fold change (FC) in assay [2] and in assay [4] was 1.73 throughout.

`COc1cc2c(cc1OC)C(Cc1cccc3ccccc13)N(C(=O)CCC(=O)OCC#CCOc1no[n+]([O-])c1S(=O)(=O)c1ccccc1)CC2` (stereo not given): the values for the IC50 in assay [1] and in assay [3] were 875 nM and 7.5 µM, respectively. For the same compound, the fold change (FC) in assay [2] came out at 32; in assay [4], 1.86. Also, the result in assay [5] was Active. Moreover, the inhibition entry in assay [6] was “Active”.

`CCCCCCCCN/C(=N/C#N)N1CCc2cc(OC)c(OC)cc2C1Cc1ccc(OC)c(OC)c1` (stereo not given): the IC50 in assay [3] is greater than 500 µM. For the same compound, the result in assay [5] was inactive.

Turning to `COc1cc2c(cc1OC)C(COc1ccccc1)N(C(=O)CCC(=O)OCCCCCCOc1no[n+]([O-])c1S(=O)(=O)c1ccccc1)CC2` (stereo not given), the half-inhibitory concentration (IC50) in assay [1] amounted to 1790 nM; in assay [3] it was 13.5 µM. Also, the results for the fold change (FC) in assay [2] and in assay [4] were 3.15 and 1.2, respectively.

In the case of `COc1cc2c(cc1OC)C(COc1ccccc1)N(C(=O)CCC(=O)OCCOc1no[n+]([O-])c1S(=O)(=O)c1ccccc1)CC2` (stereo not given), the figures for the IC50 in assay [1] and in assay [3] were 1450 nM and 10.8 µM, respectively. For the same compound, the fold change (FC) in assay [2] came out at 10.7; in assay [4] it was 1.54.

In the case of `COc1cc2c(cc1OC)C(Cc1cccc3ccccc13)N(C(=O)CCC(=O)OCCCCOc1no[n+]([O-])c1S(=O)(=O)c1ccccc1)CC2` (stereo not given), the 50% inhibitory concentration (IC50) in assay [1] amounted to 1000 nM; in assay [3] it was 12.2 µM. Besides, the fold change (FC) is 17.4 in assay [2] and 1.47 in assay [4]. For the same compound, the outcome in assay [5] was Active. For the same compound, the inhibition result in assay [6] was “Active”.

`COc1ccc(CC2c3cc(OC)c(OC)cc3CCN2C(=O)CCC(=O)OCC#CCOc2no[n+]([O-])c2S(=O)(=O)c2ccccc2)cc1OC` (stereo not given): the half-maximal inhibitory concentration (IC50) in assay [1] was determined as 905 nM; in assay [3], 8.05 µM. Moreover, the fold change (FC) in assay [2] came to 5.65; in assay [4], 1.65.
